Test results from ChEMBL document CHEMBL1149272, “Catecholic flavonoids acting as telomerase inhibitors” (J Med Chem, 2004).
Calls of active or inactive are those of the source. The rule behind the calls is not given here.

How the values were obtained:
[1] = target: T1, Telomerase reverse transcriptase (Homo sapiens, UniProt O14746); assay: Inhibition of human telomerase from HEK293 cell extracts by Flash-Plate assay; assay type: cell-free
In short: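 Affinity-enriched telomerase extract from HEK293 cells overexpressing telomerase, adjusted to 5 fmol dNTP incorporation min-1 µL-1, in buffer with 50 mM Tris-acetate pH 8.5, 150 mM K acetate, 1 mM MgCl2, 1 mM EGTA. Buffer also held 10 µM dATP, 20 µM dGTP, 120 µM TTP and 500 nM 5'-biotinylated primer. Compounds in DMSO at 0.01-10 µM; 2 h at 37 °C. Elongated primer hybridized to a 33P-labeled complementary probe, captured on streptavidin Flash-Plate; IC50 from radioactivity.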

[2] = target: T1, Telomerase reverse transcriptase; conditions: A-431, 1 uM
[3] = target: DNA-directed RNA polymerase (Enterobacteria phage T3) (UniProt P07659); assay: Inhibition of T3 RNA polymerase up to 2 uM
[4] = target: T1, Telomerase reverse transcriptase; conditions: 1 uM

T1 sequence (O14746 whole entry): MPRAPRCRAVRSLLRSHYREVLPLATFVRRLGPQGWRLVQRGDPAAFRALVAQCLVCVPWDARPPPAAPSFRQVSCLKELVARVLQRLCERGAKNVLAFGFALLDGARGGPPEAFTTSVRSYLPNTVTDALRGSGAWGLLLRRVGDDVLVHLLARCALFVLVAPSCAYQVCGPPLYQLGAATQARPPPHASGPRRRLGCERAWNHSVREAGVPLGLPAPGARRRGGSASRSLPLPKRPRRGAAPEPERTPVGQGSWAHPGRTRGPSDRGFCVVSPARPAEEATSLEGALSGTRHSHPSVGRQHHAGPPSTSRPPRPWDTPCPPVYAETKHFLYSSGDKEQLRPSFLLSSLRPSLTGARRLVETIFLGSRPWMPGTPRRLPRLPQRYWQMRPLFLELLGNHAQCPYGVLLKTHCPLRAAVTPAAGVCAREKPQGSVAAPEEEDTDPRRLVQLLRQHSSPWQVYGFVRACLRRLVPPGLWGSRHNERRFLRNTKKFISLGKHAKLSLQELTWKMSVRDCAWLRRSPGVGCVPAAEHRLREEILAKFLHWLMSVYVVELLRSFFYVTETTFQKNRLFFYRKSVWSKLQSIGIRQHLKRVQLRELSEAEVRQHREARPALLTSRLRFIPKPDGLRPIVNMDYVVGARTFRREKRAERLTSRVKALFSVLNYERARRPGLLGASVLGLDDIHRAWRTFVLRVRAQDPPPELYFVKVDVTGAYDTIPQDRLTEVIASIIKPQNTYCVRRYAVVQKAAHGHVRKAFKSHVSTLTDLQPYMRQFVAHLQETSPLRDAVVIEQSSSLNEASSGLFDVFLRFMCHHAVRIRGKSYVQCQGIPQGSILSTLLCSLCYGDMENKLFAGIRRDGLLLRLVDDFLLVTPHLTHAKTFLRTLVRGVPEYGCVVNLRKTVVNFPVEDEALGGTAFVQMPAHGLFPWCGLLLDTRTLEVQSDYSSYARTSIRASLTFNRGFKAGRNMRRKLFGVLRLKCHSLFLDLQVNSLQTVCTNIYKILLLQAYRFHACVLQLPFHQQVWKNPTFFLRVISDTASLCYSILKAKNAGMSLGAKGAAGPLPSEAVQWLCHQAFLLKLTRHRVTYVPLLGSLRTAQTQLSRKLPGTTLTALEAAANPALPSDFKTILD
Sequence of DNA-directed RNA polymerase (Enterobacteria phage T3) (P07659 whole entry): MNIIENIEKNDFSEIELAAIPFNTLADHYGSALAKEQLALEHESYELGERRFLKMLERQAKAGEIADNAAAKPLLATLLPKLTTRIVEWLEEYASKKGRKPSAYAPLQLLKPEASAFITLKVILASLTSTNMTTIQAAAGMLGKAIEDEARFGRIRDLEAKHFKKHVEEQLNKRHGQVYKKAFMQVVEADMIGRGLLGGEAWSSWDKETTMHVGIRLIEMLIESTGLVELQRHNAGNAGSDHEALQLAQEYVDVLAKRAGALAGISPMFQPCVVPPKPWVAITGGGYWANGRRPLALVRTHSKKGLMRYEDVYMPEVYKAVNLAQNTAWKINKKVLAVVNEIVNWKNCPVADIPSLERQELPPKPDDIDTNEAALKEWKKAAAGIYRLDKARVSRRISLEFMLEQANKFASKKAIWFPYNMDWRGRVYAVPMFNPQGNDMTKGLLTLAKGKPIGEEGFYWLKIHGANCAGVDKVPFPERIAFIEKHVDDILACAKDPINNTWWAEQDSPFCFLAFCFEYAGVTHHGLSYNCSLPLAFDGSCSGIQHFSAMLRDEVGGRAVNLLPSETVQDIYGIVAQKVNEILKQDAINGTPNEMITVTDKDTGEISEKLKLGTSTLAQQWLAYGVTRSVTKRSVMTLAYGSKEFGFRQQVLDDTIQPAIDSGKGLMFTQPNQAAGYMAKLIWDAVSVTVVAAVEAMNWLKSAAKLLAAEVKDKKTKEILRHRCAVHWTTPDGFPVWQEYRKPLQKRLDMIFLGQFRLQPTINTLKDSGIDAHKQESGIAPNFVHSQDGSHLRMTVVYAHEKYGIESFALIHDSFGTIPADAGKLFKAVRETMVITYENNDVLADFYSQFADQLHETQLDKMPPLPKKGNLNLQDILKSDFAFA

Row | SMILES | IC50 [1] [µM] | also measured
1 | COc1ccc2c(=O)cc(-c3ccc4[nH]c(CCCN(C)C)nc4c3)oc2c1OC | 0.47 | –
2 | O=C(/C=C/c1ccc(O)c(O)c1)c1ccc(O)c(O)c1 | 1.7 | –
3 | O=c1cc(-c2ccccc2)oc2c(O)c(O)ccc12 [7,8-DIHYDROXYFLAVONE] | 36 | –
4 | O=c1[nH]c2ccc(-c3cc(=O)c4ccc(O)c(O)c4o3)cc2[nH]c1=O | > 40 | –
5 | COc1ccc2c(=O)cc(-c3ccc4[nH]c(=O)c(=O)[nH]c4c3)oc2c1OC | > 40 | –
6 | O=c1cc(-c2ccc(O)c(O)c2)oc2ccccc12 | > 40 | –
7 | COc1ccc2c(=O)cc(-c3ccc(O)c(O)c3)oc2c1OC | > 40 | –
8 | O=c1cc(-c2ccc(O)c(O)c2)oc2c(O)cccc12 | > 40 | –
9 | O=c1cc(-c2ccc3[nH]cnc3c2)oc2c(O)c(O)ccc12 | 4 | –
10 | COc1ccc2c(=O)cc(-c3ccc4[nH]c(C)nc4c3)oc2c1OC | 22.1 | –
11 | O=C(/C=C/c1ccc(O)c(O)c1)c1ccc(O)c(O)c1O | 6 | –
12 | O=c1cc(-c2cccc(O)c2)oc2c(O)c(O)ccc12 | 50 | –
13 | COc1ccc(-c2cc(=O)c3ccc(O)c(O)c3o2)cc1O | 11 | –
14 | O=c1[nH]c2ccc(-c3cc(=O)c4ccc(O)c(O)c4o3)cc2[nH]1 | 1.2 | –
15 | O=c1cc(-c2ccc(O)c(O)c2)oc2cc(O)ccc12 | > 40 | –
16 | Cc1nc2cc(-c3cc(=O)c4ccc(O)c(O)c4o3)ccc2[nH]1 | > 40 | –
17 | O=c1cc(-c2ccc(O)c(O)c2)oc2c(O)c(O)ccc12 | 0.2 | inhibition [2]: 50%; Activity [3]: inactive; inhibition [4]: 50%
18 | O=c1cc(-c2ccc(O)c(O)c2)oc2c(O)c(O)c(Cl)cc12 | 0.82 | –
19 | COc1ccc(-c2cc(=O)c3ccc(O)c(O)c3o2)cc1OC | 11.7 | –
